Columns and labels:
murine TLR2 = murine TLR2 (Mus musculus, UniProt Q9QUN7); assay: murine TLR2-specific NF-κB reporter gene assay; format: cell-based; conditions: for mTLR2-agonistic activity (in words): murine TLR2 reporter gene assay
Summary of the method: (§1)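 HEK-Blue reporter cells with NF-κB-driven secreted alkaline phosphatase (sAP) were plated at ~10⁵ cells/mL and grown to confluency. They were then stimulated for 12 h with serially diluted test compound. Extracellular sAP in the supernatant was read spectrophotometrically at 620 nm using an alkaline phosphatase-specific chromogen in the detection medium. Samples were run in quadruplicate, with means and standard deviations shown.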

human TLR2 [1] = target: T1, human TLR2 (Homo sapiens, UniProt O60603); assay: human TLR2-specific NF-κB reporter gene assay; format: cell-based; conditions: for absolute magnitude of TLR2-induced NF-κB activation (in words): Fig. 1
Summary of the method: as §1

human TLR2 [2] = target: T1, human TLR2; conditions: cited from earlier work

Sequence of murine TLR2 (Q9QUN7 25-784): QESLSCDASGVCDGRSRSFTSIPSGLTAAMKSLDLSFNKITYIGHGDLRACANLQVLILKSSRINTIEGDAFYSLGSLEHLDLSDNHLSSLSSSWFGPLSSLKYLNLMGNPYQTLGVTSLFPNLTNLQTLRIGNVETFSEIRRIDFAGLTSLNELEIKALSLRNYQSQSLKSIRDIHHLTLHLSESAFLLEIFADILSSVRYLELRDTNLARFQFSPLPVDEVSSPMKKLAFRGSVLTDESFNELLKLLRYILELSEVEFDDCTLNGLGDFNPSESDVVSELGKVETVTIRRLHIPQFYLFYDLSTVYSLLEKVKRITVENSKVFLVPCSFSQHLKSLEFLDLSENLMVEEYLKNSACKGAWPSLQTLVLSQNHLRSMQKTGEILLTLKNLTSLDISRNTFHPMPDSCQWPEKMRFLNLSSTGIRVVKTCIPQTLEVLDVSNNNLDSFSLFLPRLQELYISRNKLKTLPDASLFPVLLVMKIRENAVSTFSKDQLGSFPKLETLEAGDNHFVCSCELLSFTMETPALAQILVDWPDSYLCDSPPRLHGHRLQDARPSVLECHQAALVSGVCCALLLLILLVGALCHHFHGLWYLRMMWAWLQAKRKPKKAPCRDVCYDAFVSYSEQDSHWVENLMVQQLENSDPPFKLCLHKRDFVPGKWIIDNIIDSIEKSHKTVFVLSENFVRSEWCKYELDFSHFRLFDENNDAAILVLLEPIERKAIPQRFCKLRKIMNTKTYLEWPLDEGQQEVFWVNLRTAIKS
T1 sequence (O60603 21-784): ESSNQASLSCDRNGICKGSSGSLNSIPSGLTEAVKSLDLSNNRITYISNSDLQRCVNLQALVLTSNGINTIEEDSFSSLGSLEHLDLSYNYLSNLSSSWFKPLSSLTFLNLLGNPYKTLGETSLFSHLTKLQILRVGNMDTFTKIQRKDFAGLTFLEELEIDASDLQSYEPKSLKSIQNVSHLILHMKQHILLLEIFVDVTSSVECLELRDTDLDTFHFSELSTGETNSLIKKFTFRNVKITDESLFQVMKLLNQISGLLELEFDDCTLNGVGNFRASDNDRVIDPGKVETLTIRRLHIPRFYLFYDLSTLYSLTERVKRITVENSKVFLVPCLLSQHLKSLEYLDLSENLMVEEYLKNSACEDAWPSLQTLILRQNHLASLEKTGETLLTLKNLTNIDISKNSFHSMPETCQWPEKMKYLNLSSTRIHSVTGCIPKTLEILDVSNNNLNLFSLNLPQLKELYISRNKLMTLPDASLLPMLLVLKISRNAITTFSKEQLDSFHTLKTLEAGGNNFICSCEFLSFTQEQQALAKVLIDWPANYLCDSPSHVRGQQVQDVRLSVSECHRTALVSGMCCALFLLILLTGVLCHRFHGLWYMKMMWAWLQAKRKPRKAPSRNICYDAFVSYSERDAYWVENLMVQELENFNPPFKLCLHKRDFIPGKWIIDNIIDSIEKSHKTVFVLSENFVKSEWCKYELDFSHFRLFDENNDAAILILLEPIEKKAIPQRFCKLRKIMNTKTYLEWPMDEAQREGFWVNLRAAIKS

Structure (SMILES)	hTLR2-agonistic activity (in words) (human TLR2 [1])	further results
CCCCCCCCCCCCCCCC(=O)OCCSC[C@H](N)C(=O)N[C@@H](CO)C(=O)OC [Compound 6d]	–	specificity for human versus murine TLR2 (in words) (murine TLR2; human and murine TLR2 reporter gene assays): exquisite specificity in activating human TLR2 (hTLR2), but not murine TLR2 (mTLR2); mTLR2-agonistic activity (in words) (murine TLR2): entirely inactive
CCCCCCCCCCCCCCCCCC(=O)OCCSC[C@H](N)C(=O)N[C@@H](CO)C(=O)OC [Compound 6e, 2-(((R)-2-amino-3-(((S)-3-hydroxy-1-methoxy-1-oxopropan-2-yl)amino)-3-oxopropyl)thio)ethyl stearate]	–	mTLR2-agonistic activity (in words) (murine TLR2): entirely inactive
COC(=O)[C@H](CO)NC(=O)[C@@H](N)CSCCOC(=O)c1ccc(-c2ccccc2)cc1 [Compound 6f, 2-(((R)-2-amino-3-(((S)-3-hydroxy-1-methoxy-1-oxopropan-2-yl)amino)-3-oxopropyl)thio)ethyl [1,1'-biphenyl]-4-carboxylate]	complete absence of activity	–
COC(=O)[C@H](CO)NC(=O)[C@@H](N)CSCCOC(=O)c1cccc(-c2ccccc2)c1 [Compound 6g, 2-(((R)-2-amino-3-(((S)-3-hydroxy-1-methoxy-1-oxopropan-2-yl)amino)-3-oxopropyl)thio)ethyl [1,1'-biphenyl]-3-carboxylate]	complete absence of activity	–
CCCCCCCCCCCCCCN(CCCCCCCCCCCCCC)CC(=O)OCCSC[C@H](N)C(=O)N[C@@H](CO)C(=O)OC [Compound 10a, (S)-methyl 2-((R)-2-amino-3-((2-(2-(ditetradecylamino)acetoxy)ethyl)thio)propanamido)-3-hydroxypropanoate]	completely inactive	–
CCCCCCCCCCCCCCNCC(=O)OCCSC[C@H](N)C(=O)N[C@@H](CO)C(=O)OC [Compound 10b, (S)-methyl 2-((R)-2-amino-3-((2-(2-(tetradecylamino)acetoxy)ethyl)thio)propanamido)-3-hydroxypropanoate]	completely inactive	–
CCCCCCCCCCCCCCCC(=O)OCCSC[C@H](NC(C)=O)C(=O)N[C@@H](CO)C(=O)OC [Compound 11d, 2-(((R)-2-acetamido-3-(((S)-3-hydroxy-1-methoxy-1-oxopropan-2-yl)amino)-3-oxopropyl)thio)ethyl palmitate]	–	absolute magnitude of TLR2-induced NF-κB activation (in words) (human TLR2 [1]): far greater
CCCCCCCCCCCCCCCC(=O)N[C@@H](CSCCOC(=O)CCCCCCCCCCCCCCC)C(=O)N[C@@H](CO)C(=O)OC [Compound 11g, 2-(((R)-3-(((S)-3-hydroxy-1-methoxy-1-oxopropan-2-yl)amino)-3-oxo-2-palmitamidopropyl)thio)ethyl palmitate]	complete loss of activity	–
CCCCCCCCCCCCCCCC(=O)OCCSC[C@H](NC(=O)C(F)(F)F)C(=O)N[C@@H](CO)C(=O)OC [Compound 11h, 2-(((R)-3-(((S)-3-hydroxy-1-methoxy-1-oxopropan-2-yl)amino)-3-oxo-2-(2,2,2-trifluoroacetamido)propyl)thio)ethyl palmitate]	–	absolute magnitude of TLR2-induced NF-κB activation (in words) (human TLR2 [1]): low magnitude of NF-κB activation
CCCCCCCCCCCCCCCC(=O)OCCSC[C@H](N)C(=O)N[C@@H](COC(C)=O)C(=O)OC [Compound 14a, 2-(((R)-3-(((S)-3-acetoxy-1-methoxy-1-oxopropan-2-yl)amino)-2-amino-3-oxopropyl)thio)ethyl palmitate]	virtually indistinguishable from that of 6d	–
CCCCCCCCCCCCCCCC(=O)OCCCSC[C@H](N)C(=O)N[C@@H](CO)C(=O)OC [Compound 15, 3-((R)-2-amino-3-((S)-3-hydroxy-1-methoxy-1-oxopropan-2-ylamino)-3-oxopropylthio)propyl palmitate]	–	TLR2-agonistic activity (in words), previously identified (human TLR2 [2]): inactive
CCCCCCCCCCCCCCCC(=O)OCCCSC[C@H](NC(C)=O)C(=O)N[C@@H](CO)C(=O)OC [Compound 16, 3-(((R)-2-acetamido-3-(((S)-3-hydroxy-1-methoxy-1-oxopropan-2-yl)amino)-3-oxopropyl)thio)propyl palmitate]	active, albeit much weaker in potency than 11d	–

— PMC3325328 (Journal of Medicinal Chemistry, 2012)
